Common to all, as to format: functional, organism-based
One assay relates to Escherichia coli. Nature of the assay: Antimicrobial activity against Escherichia coli ATCC 25922 at 32 ug/ml after 18 hrs. In outline:
(§1)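 Single-concentration screen: samples from 10 mg/mL DMSO stocks, duplicate wells; overnight culture in cation-adjusted Mueller Hinton broth at 37 °C, added to 5 × 10^5 CFU/mL, final compound 32 μg/mL; 37 °C, 18 h. Growth read as absorbance at 600 nm; percent inhibition against media-only and untreated-cell controls on the same plate, significance by Z-score.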

The test system of another assay is Pseudomonas aeruginosa. The experiment in a line: Antimicrobial activity against Pseudomonas aeruginosa ATCC 27853 at 32 ug/ml after 18 hrs. In outline: as §1
In a further assay the test system is Cryptococcus neoformans. The experiment in a line: Antimicrobial activity against Cryptococcus neoformans ATCC 208821 at 32 ug/ml after 24 hrs by resazurin dye based assay. An outline of the steps:
(§2)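 Fungi grown 3 days on yeast extract–peptone dextrose agar at 30 °C, then diluted in yeast nitrogen base broth to 2.5 × 10^5 CFU/mL. Samples from 10 mg/mL DMSO stocks, duplicate wells, final 32 μg/mL; 35 °C, 24 h. Resazurin added (0.001% final), 2 h more at 35 °C, absorbance at 530 nm. Percent inhibition against on-plate controls; Z-scores.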
In general terms: Resazurin is reduced to fluorescent resorufin, in cell work by metabolically active cells.

Assay [1] deals with Acinetobacter baumannii. Nature of the assay: Antimicrobial activity against Acinetobacter baumannii ATCC 19606 at 32 ug/ml after 18 hrs. Conditions: ATCC 19606 = CIP 70.34 = JCM 6841. In outline:
as §1

In another assay the test system is Candida albicans. The experiment in a line: Antimicrobial activity against Candida albicans ATCC 90028 at 32 ug/ml after 24 hrs by resazurin dye based assay. In outline: as §2
Another assay deals with Staphylococcus aureus. Nature of the assay: Antimicrobial activity against methicillin-resistant Staphylococcus aureus ATCC 43300 at 32 ug/ml after 18 hrs. In outline: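 Single-concentration screen (COADD): samples dissolved in DMSO at 10 mg/mL stock, plated in duplicate; overnight culture in cation-adjusted Mueller Hinton broth at 37 °C added to 5 × 10^5 CFU/mL, final 32 μg/mL. Incubated 37 °C. Read-out absorbance 600 nm; percent growth inhibition versus media-only and untreated-cell controls on the same plate; significance by Z-score from sample wells.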

In the next assay the test system is Klebsiella pneumoniae. The experiment in a line: Antimicrobial activity against Klebsiella pneumoniae ATCC 700603 at 32 ug/ml after 18 hrs. In outline:
as §1

Assay [2] deals with Acinetobacter baumannii. The experiment in a line: Antimicrobial activity against Acinetobacter baumannii ATCC 19606 at 94.9 uM after 18 hrs. As to conditions: ATCC 19606 = CIP 70.34 = JCM 6841. An outline of the steps:
as §1

For assay [3], the system named is Acinetobacter baumannii. Nature of the assay: Antimicrobial activity against Acinetobacter baumannii ATCC 19606 at 53.9 uM after 18 hrs. Conditions: ATCC 19606 = CIP 70.34 = JCM 6841. An outline of the steps:
as §1

Assay [4] concerns Acinetobacter baumannii. The experiment in a line: Antimicrobial activity against Acinetobacter baumannii ATCC 19606 at 52.4 uM after 18 hrs. As to conditions: ATCC 19606 = CIP 70.34 = JCM 6841. An outline of the steps: as §1

The structures appear in SMILES notation. Activity calls are given as the source filed them. The calls are words filed in the database; no cut-off is given here.

Consider `O=c1c(O)c(-c2ccc(O)cc2)oc2cc(O)cc(O)c12`, for which the result with Escherichia coli, in the assay with Pseudomonas aeruginosa, in the assay with Cryptococcus neoformans, with Acinetobacter baumannii [1], with Candida albicans and in the assay on Staphylococcus aureus was inactive. In the assay on Klebsiella pneumoniae, the outcome was inactive.
Regarding `NC(CCCC(OC(=O)/C=C/c1ccc(O)cc1)C(=O)O)C(=O)O` (stereo unspecified), the outcome in the assay on Escherichia coli, in the assay on Pseudomonas aeruginosa, in the assay with Cryptococcus neoformans, with Candida albicans, in the assay with Staphylococcus aureus and in the assay on Klebsiella pneumoniae was inactive. In addition, in the assay with Acinetobacter baumannii [2], the outcome was Active.
Turning to `O=C1c2c(O)cc(O)cc2O[C@H](c2ccc(O)c(O)c2)[C@H]1O`, the outcome in the assay with Escherichia coli, in the assay with Pseudomonas aeruginosa, in the assay on Cryptococcus neoformans, with Acinetobacter baumannii [1], with Candida albicans and with Staphylococcus aureus was inactive. The result in the assay with Klebsiella pneumoniae was inactive.
For `O=C(/C=C/c1ccc(O)cc1)OC[C@H]1O[C@@H](Oc2cc3c(O)cc(O)cc3[o+]c2-c2ccc(O)c(O)c2)[C@H](O)[C@@H](O)[C@@H]1O`, the outcome in the assay with Escherichia coli, in the assay on Pseudomonas aeruginosa, in the assay on Cryptococcus neoformans, in the assay with Acinetobacter baumannii [1], in the assay on Candida albicans and in the assay with Staphylococcus aureus was inactive. Moreover, in the assay with Klebsiella pneumoniae, the result was inactive.
As to `O=C(/C=C/c1ccc(O)cc1)OC[C@H]1O[C@@H](Oc2c(-c3ccc(O)c(O)c3)oc3cc(O)cc(O)c3c2=O)[C@H](O)[C@@H](O)[C@@H]1O`, the result in the assay on Escherichia coli, in the assay on Pseudomonas aeruginosa, with Cryptococcus neoformans, in the assay on Acinetobacter baumannii [1], in the assay on Candida albicans and in the assay on Staphylococcus aureus was inactive. Moreover, in the assay with Klebsiella pneumoniae, the outcome was inactive.
Turning to `O=C(/C=C/c1ccc(O)cc1)O[C@H]1[C@H](O)[C@@H](O)[C@H](Oc2cc(O)c(O)c(C(=O)/C=C/c3ccc(O)cc3)c2)O[C@@H]1CO`, the result in the assay with Escherichia coli, in the assay on Pseudomonas aeruginosa, with Cryptococcus neoformans, in the assay on Acinetobacter baumannii [1], in the assay on Candida albicans and with Staphylococcus aureus was inactive. For the same compound, the outcome with Klebsiella pneumoniae was inactive.
On to `O=c1cc(-c2ccc(O)c(O)c2)oc2cc(O[C@@H]3O[C@H](CO)[C@@H](O)[C@H](O)[C@H]3O)cc(O)c12`, for which the outcome in the assay with Escherichia coli, in the assay on Pseudomonas aeruginosa, in the assay with Cryptococcus neoformans, with Acinetobacter baumannii [1], in the assay on Candida albicans and with Staphylococcus aureus was inactive. Moreover, the outcome with Klebsiella pneumoniae was inactive.
Take `C[C@@H]1O[C@@H](OC[C@H]2O[C@@H](Oc3c(-c4ccc(O)c(O)c4)oc4cc(O)cc(O)c4c3=O)[C@H](O)[C@@H](O)[C@@H]2O)[C@H](O)[C@H](O)[C@H]1O`: the result in the assay with Escherichia coli, in the assay with Pseudomonas aeruginosa, in the assay on Cryptococcus neoformans, with Acinetobacter baumannii [1], with Candida albicans and in the assay with Staphylococcus aureus was inactive. Further, in the assay with Klebsiella pneumoniae, the result was inactive.
`C[C@@H]1O[C@@H](OC[C@H]2O[C@@H](Oc3c(-c4ccc(O)cc4)oc4cc(O)cc(O)c4c3=O)[C@H](O)[C@@H](O)[C@@H]2O)[C@H](O)[C@H](O)[C@H]1O`: the result in the assay with Escherichia coli, with Pseudomonas aeruginosa, in the assay on Cryptococcus neoformans, in the assay on Candida albicans, with Staphylococcus aureus and with Klebsiella pneumoniae was inactive. Also, in the assay with Acinetobacter baumannii [3], the outcome was Active.
As to `O=C(O)[C@H]1O[C@@H](Oc2cc(O)c3c(=O)cc(-c4ccc(O)cc4)oc3c2)[C@H](O)[C@@H](O)[C@@H]1O`, the result with Escherichia coli, with Pseudomonas aeruginosa, with Cryptococcus neoformans, in the assay on Acinetobacter baumannii [1], in the assay on Candida albicans and in the assay on Staphylococcus aureus was inactive. Moreover, the outcome in the assay on Klebsiella pneumoniae was inactive.
With `O=C(/C=C/c1ccc(O)cc1)OC[C@H]1O[C@@H](Oc2c(-c3ccc(O)cc3)oc3cc(O)cc(O)c3c2=O)[C@H](O)[C@@H](O)[C@@H]1O`, the outcome in the assay on Escherichia coli, in the assay on Pseudomonas aeruginosa, with Cryptococcus neoformans, in the assay on Acinetobacter baumannii [1], in the assay with Candida albicans and in the assay on Staphylococcus aureus was inactive. In the assay on Klebsiella pneumoniae, the result was inactive.
Consider `C[C@@H]1O[C@@H](OC[C@H]2O[C@@H](Oc3cc4c(O)cc(O)cc4[o+]c3-c3ccc(O)c(O)c3)[C@H](O)[C@@H](O)[C@@H]2O)[C@H](O)[C@H](O)[C@H]1O`, for which the outcome with Escherichia coli, with Pseudomonas aeruginosa, in the assay on Cryptococcus neoformans, with Candida albicans, with Staphylococcus aureus and in the assay with Klebsiella pneumoniae was inactive. In the assay on Acinetobacter baumannii [4], the result was Active.
As for `O=c1c(O[C@@H]2O[C@H](CO)[C@@H](O)[C@H](O)[C@H]2O)c(-c2ccc(O)c(O)c2)oc2cc(O)cc(O)c12`, the result in the assay with Escherichia coli, with Pseudomonas aeruginosa, in the assay on Cryptococcus neoformans, with Acinetobacter baumannii [1], with Candida albicans and in the assay with Staphylococcus aureus was inactive. Besides, in the assay with Klebsiella pneumoniae, the outcome was inactive.

The values are drawn from ChEMBL document CHEMBL4190246, “Phytochemical Studies on Two Australian Anigozanthos Plant Species” (J Nat Prod, 2017).
